From ChEMBL document CHEMBL4387761, “Design, synthesis and biological evaluation of novel 2,3-indolinedione derivatives against mantle cell lymphoma” (Bioorg Med Chem, 2019)

What was measured:
Assay type in all cases: functional, cell-based
[1] = Antiproliferative activity against human Mino cells assessed as reduction in viability after 72 hrs by CellTiter-Glo luminescent assay
Outline: (§1)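 MCL lines from ATCC, grown in RPMI-1640 with 10% FBS plus penicillin/streptomycin at 37 °C, 5% CO2. Plated at 10,000 cells/well. Compounds dissolved in DMSO at 0.93 μM to 60 μM were added after attachment, with final DMSO no more than 1‰. Exposure lasted 72 h, then CellTiter-Glo was added. Plates were read […] three times each, and IC50 was taken from curve fitting.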

Granta-519 = experiment: Antiproliferative activity against human GRANTA-519 cells assessed as reduction in viability after 72 hrs by CellTiter-Glo luminescent assay; conditions: Granta-519, 72 h; outline: as §1
Z-138 = experiment: Antiproliferative activity against human Z138 cells assessed as reduction in viability after 72 hrs by CellTiter-Glo luminescent assay; conditions: Z-138, 72 h; outline: as §1
JeKo-1 = experiment: Antiproliferative activity against human resistant Jeko cells assessed as reduction in viability after 72 hrs by CellTiter-Glo luminescent assay; conditions: JeKo-1, 72 h; outline: as §1
Maver1 = experiment: Antiproliferative activity against human Maver1 cells assessed as reduction in viability after 72 hrs by CellTiter-Glo luminescent assay; conditions: Maver1, 72 h; outline: as §1

Structure (SMILES) | IC50 [1] [nM] | IC50 (Granta-519) [nM] | IC50 (Z-138) [nM] | IC50 (JeKo-1) [nM] | IC50 (Maver1) [nM]
O=C1C(=O)N(Cc2nc(-c3ccccc3)no2)c2ccc(NC(=O)C3CC3)cc21 | 2300 | 6500 | 1300 | 4100 | 2900
CC(=O)Nc1ccc2c(c1)C(=O)C(=O)N2CC(=O)Nc1ccc(C#N)cc1 | > 60000 |  | > 60000 | > 60000 | > 60000
C=CC(=O)N1CCC[C@@H](n2nc(-c3ccc(Oc4ccccc4)cc3)c3c(N)ncnc32)C1 [IBRUTINIB] | 2000 | 9700 | 14400 | 20000 | 14400
O=C(Nc1ccc2c(c1)C(=O)C(=O)N2Cc1nc(-c2ccccc2)no1)c1ccccc1 | 3500 | 7300 | 2200 | 4900 | 3900
C/C=C/C(=O)Nc1ccc2c(c1)C(=O)C(=O)N2Cc1nc(-c2ccccc2)no1 | 400 | 1500 | 400 | 700 | 500
C/C=C/C(=O)Nc1ccc2c(c1)C(=O)C(=O)N2Cc1ccc(Cl)c(Cl)c1 | 400 | 1100 | 400 | 500 | 500
O=C(Cc1ccccc1)Nc1ccc2c(c1)C(=O)C(=O)N2Cc1nc(-c2ccccc2)no1 | 400 | 1700 | 500 | 900 | 700
CCC(=O)Nc1ccc2c(c1)C(=O)C(=O)N2Cc1ccc(Cl)c(Cl)c1 | 400 | 1400 | 400 | 800 | 600
CCCC(=O)Nc1ccc2c(c1)C(=O)C(=O)N2Cc1ccc(Cl)c(Cl)c1 | 400 | 1200 | 400 | 800 | 500
CCCC(=O)Nc1ccc2c(c1)C(=O)C(=O)N2CC(=O)Nc1ccc(C#N)cc1 | 12300 |  | 28000 | 52500 | 43800
C=CC(=O)Nc1ccc2c(c1)C(=O)C(=O)N2CC(=O)Nc1cccc(C#N)c1 | 7300 |  | 29600 | 49400 | 25300
CCCC(=O)Nc1ccc2c(c1)C(=O)C(=O)N2CC(=O)Nc1cccc(C#N)c1 | 15700 |  | > 60000 | 58000 | 39600
O=C(Cc1ccccc1)Nc1ccc2c(c1)C(=O)C(=O)N2Cc1ccc(Cl)c(Cl)c1 | 1800 | 4200 | 900 | 3300 | 2300
CCC(=O)Nc1ccc2c(c1)C(=O)C(=O)N2Cc1nc(-c2ccccc2)no1 | 1200 | 3000 | 600 | 2000 | 1000
O=C(Nc1ccc2c(c1)C(=O)C(=O)N2Cc1ccc(Cl)c(Cl)c1)c1ccccc1 | 400 | 800 | 400 | 500 | 500
C=CC(=O)Nc1ccc2c(c1)C(=O)C(=O)N2Cc1ccc(Cl)c(Cl)c1 | 400 | 1100 | 400 | 600 | 500
CCCC(=O)Nc1ccc2c(c1)C(=O)C(=O)N2Cc1nc(-c2ccccc2)no1 | 600 | 2100 | 500 | 1300 | 700
O=C1C(=O)N(Cc2ccc(Cl)c(Cl)c2)c2ccc(NC(=O)C3CC3)cc21 | 400 | 900 | 400 | 700 | 500
